# Laboratory results taken from ChEMBL document CHEMBL1128731, “Furanfurin and thiophenfurin: two novel tiazofurin analogues. Synthesis, structure, antitumor activity, and interactions with inosine monophosphate dehydrogenase” (J Med Chem, 1995).
# What was measured:
# HL-60 [1] = assay: (§1) Inhibitory concentration against human HL-60 cell line(activity expressed as range); format: functional
# Outline: (§2)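 Antiproliferative assay scoring [125I]-5-iodo-2'-deoxyuridine incorporation into DNA after 72 h drug–cell contact. Run on normal human bone marrow from five donors and in three assays on HL-60. Ratio is antilog(mean log IC50 or IC90) on bone marrow over the same on HL-60. Range limits are antilog(mean log IC50 ± 2SD).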
# HL-60 [2] = assay: Inhibitory concentration against HL-60 human promyelocytic leukemia; format: functional, cell-based
# Outline: (§3)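 Cells in log phase plated with a range of drug concentrations (B16 5×10^3 cells/well; P388, L1210, LLC 10^4 cells/well; HL-60, K562, LoVo 2.5×10^5 cells/well). Growth read by modified MTT after 72 h drug contact at 37 °C. IC50 taken as the concentration reducing optical absorption by 50%, from Chou regression analysis. Maximum concentration tested 200 μM.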
# K562 [3] = assay: Compound was tested for its effect on IMPDH activity against K562 cells at 50 uM concentration; format: functional, Homo sapiens
# Outline: (§4)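 Log-phase K562 cells (1×10^6/mL) were exposed to saline or agent for 2 h at 37 °C, washed and lysed (Tris-HCl pH 7.4, NaCl, MgCl2, 0.5% NP-40, aprotinin). The cleared supernatant was incubated 30 min at 37 °C with 286 μM [2,8-3H]IMP and 1 mM NAD. Tritium release was counted by scintillation. Activity is nmol XMP/h/mg protein, also given as % of control.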
# K562 [4] = assay: Compound was tested for its effect on UTP ribonucleotide levels of K562 cell at 100 uM concentration; format: functional, Homo sapiens
# Outline: (§5)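 K562 cells (1×10^7) were treated with saline or agent for 2 h at 37 °C, harvested by centrifugation and washed with cold saline. They were extracted with cold 10% trichloroacetic acid, neutralized with 0.5 M tri-n-octylamine in freon, and analyzed by HPLC. Levels are in nmol/g and expressed as % of saline control. Significance was set at p < 0.05.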
# K562 [5] = assay: Compound was tested for its effect on ATP ribonucleotide levels of K562 cell at 100 uM concentration; format: functional, Homo sapiens; outline: as §5
# K562 [6] = assay: Compound was tested for its effect on UTP ribonucleotide levels of K562 cell at 10 uM concentration; format: functional, Homo sapiens; outline: as §5
# K562 [7] = assay: Compound was tested for its effect on GDP ribonucleotide levels of K562 cell at 50 uM concentration; format: functional, Homo sapiens; outline: as §5
# K562 [8] = assay: Compound was tested for its effect on IMP ribonucleotide levels of K562 cell at 50 uM concentration; format: functional, Homo sapiens; outline: as §5
# K562 [9] = assay: Compound was tested for its effect on AMP ribonucleotide levels of K562 cell at 10 uM concentration; format: functional, Homo sapiens; outline: as §5
# K562 [10] = assay: Compound was tested for its effect on UMP ribonucleotide levels of K562 cell at 50 uM concentration; format: functional, Homo sapiens; outline: as §5
# K562 [11] = assay: Compound was tested for its effect on UDP ribonucleotide levels of K562 cell at 10 uM concentration; format: functional, Homo sapiens; outline: as §5
# K562 [12] = assay: Compound was tested for its effect on UMP ribonucleotide levels of K562 cell at 10 uM concentration; format: functional, Homo sapiens; outline: as §5
# K562 [13] = assay: Compound was tested for its effect on IMPDH activity against K562 cells at 10 uM concentration; format: functional, Homo sapiens; outline: as §4
# K562 [14] = assay: Compound was tested for its effect on GTP ribonucleotide levels of K562 cell at 10 uM concentration; format: functional, Homo sapiens; outline: as §5
# K562 [15] = assay: Compound was tested for its effect on CTP ribonucleotide levels of K562 cell at 100 uM concentration; format: functional, Homo sapiens; outline: as §5
# [16] = system: Lewis lung carcinoma cell line; assay: Inhibitory concentration against LLC Lewis lung carcinoma; format: functional, cell-based; conditions: Mus musculus; outline: as §3
# [17] = IC50 ratio against bone marrow samples to HL-60; format: functional; outline: as §2
# L1210 = assay: Inhibitory concentration against L1210 murine lymphocytic leukemia; format: functional, cell-based; conditions: Mus musculus; outline: as §3
# K562 [18] = assay: Compound was tested for its effect on IMPDH activity against K562 cells at 100 uM concentration; format: functional, Homo sapiens; outline: as §4
# K562 [19] = assay: Compound was tested for its effect on UDP ribonucleotide levels of K562 cell at 100 uM concentration; format: functional, Homo sapiens; outline: as §5
# K562 [20] = assay: Compound was tested for its effect on NAD ribonucleotide levels of K562 cell at 50 uM concentration; format: functional, Homo sapiens; outline: as §5
# K562 [21] = assay: Inhibitory concentration against K562 human myelogenous leukemia cell line; format: functional, cell-based; outline: as §3
# K562 [22] = assay: compound was tested for its effect on IMPDH activity against K562 cells at 100 uM concentration; format: functional, Homo sapiens
# Outline: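 K562 cells (1×10^6/mL, log phase) exposed 2 h at 37 °C to 10, 50 or 100 μM drug, or to saline. Cells washed and lysed in Tris-HCl pH 7.4/NaCl/MgCl2/NP-40/aprotinin, and the 13000g supernatant used as enzyme. Enzyme incubated 30 min at 37 °C with 286 μM [2,8-3H]IMP and 1 mM NAD. Tritium release counted; activity in nmol XMP/h/mg protein, as % of saline control.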
# K562 [23] = assay: Compound was tested for its effect on ADP ribonucleotide levels of K562 cell at 50 uM concentration; format: functional, Homo sapiens; outline: as §5
# K562 [24] = assay: Compound was tested for its effect on CTP ribonucleotide levels of K562 cell at 50 uM concentration; format: functional, Homo sapiens; outline: as §5
# HL-60 [25] = assay: as §1; format: functional, cell-based; outline: as §2
# K562 [26] = assay: Compound was tested for its effect on GDP ribonucleotide levels of K562 cell at 10 uM concentration; format: functional, Homo sapiens; outline: as §5
# K562 [27] = assay: Compound was tested for its effect on IMP ribonucleotide levels of K562 cell at 100 uM concentration; format: functional, Homo sapiens; outline: as §5
# Mus musculus [28] = assay: Average weight change of mice from onset to termination of drug treatment at 400 mg/kg dose; early death due to toxicity; format: functional, organism-based; design: dose 400 mg/kg
# Outline: (§6)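 Female BD2F1 mice (8 weeks, 20–22 g), eight per group, injected ip with 10^5 L1210 cells on day 0. From 24 h later, drug in 0.9% NaCl was given ip once daily for 9 days. Body weight change was averaged from onset to termination of treatment. Early deaths from toxicity were recorded.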
# K562 [29] = assay: Compound was tested for its effect on NAD ribonucleotide levels of K562 cell at 100 uM concentration; format: functional, Homo sapiens; outline: as §5
# K562 [30] = assay: Compound was tested for its effect on GTP ribonucleotide levels of K562 cell at 100 uM concentration; format: functional, Homo sapiens; outline: as §5
# K562 [31] = assay: Compound was tested for its effect on UDP ribonucleotide levels of K562 cell at 50 uM concentration; format: functional, Homo sapiens; outline: as §5
# Homo sapiens = species on record: Homo sapiens; assay: Inhibitory concentration range against human bone marrow; format: functional, organism-based; outline: as §2
# K562 [32] = assay: Compound was tested for its effect on GDP ribonucleotide levels of K562 cell at 100 uM concentration; format: functional, Homo sapiens; outline: as §5
# Mus musculus [33] = assay: Average weight change of mice from onset to termination of drug treatment at 6.2 mg/kg dose; format: functional; outline: as §6
# K562 [34] = assay: Formation of NAD analogue by compound at 50 uM concentration against human myelogenous leukemia K562; format: functional
# Outline: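 K562 cells (1×10^7/10 mL) were labeled with 185 nM [2,8-3H]adenosine for 1 h at 37 °C, then given saline or analogue for 2 h. Cells were pelleted, washed with PBS and extracted in cold 10% trichloroacetic acid. Extracts were neutralized with 0.5 M tri-n-octylamine in freon and run on SAX HPLC with ammonium phosphate buffer. Results are pmol NAD analogue per 10^9 cells.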
# K562 [35] = assay: Compound was tested for its effect on AMP ribonucleotide levels of K562 cell at 100 uM concentration; format: functional, Homo sapiens; outline: as §5
# K562 [36] = assay: Compound was tested for its effect on ADP ribonucleotide levels of K562 cell at 10 uM concentration; format: functional, Homo sapiens; outline: as §5
smiles,measurement,setting,value
NC(=O)c1csc([C@@H]2O[C@H](CO)[C@@H](O)[C@H]2O)c1,IC90,HL-60 [1],8.3 µM
same,IC50,HL-60 [2],13.9 µM
same,Activity,K562 [3],1.85
same,Control,K562 [4],87%
same,Control,K562 [5],81%
same,Control,K562 [6],91%
same,Control,K562 [7],79%
same,Control,K562 [8],594%
same,Control,K562 [9],156%
same,Control,K562 [10],115%
same,Control,K562 [11],134%
same,Control,K562 [12],110%
same,Activity,K562 [13],2.8
same,Control,K562 [14],71%
same,Control,K562 [15],32%
same,IC50,[16],11.2 µM
same,Ratio,[17],21.9
same,IC50,L1210,7.6 µM
same,Activity,K562 [18],1.07
same,Control,K562 [19],131%
same,Control,K562 [20],66%
same,IC50,K562 [21],8.8 µM
same,Control,K562 [22],22%
same,Control,K562 [23],114%
same,Control,K562 [24],32%
same,IC50,HL-60 [25],2.4 µM
same,Control,K562 [26],97%
same,Control,K562 [27],689%
same,Change,Mus musculus [28],Toxic
same,Control,K562 [29],63%
same,Control,K562 [30],58%
same,Control,K562 [31],134%
same,IC50,Homo sapiens,21.6 µM
same,Control,K562 [32],77%
same,Change,Mus musculus [33],8.5%
same,Formation,K562 [34],505 pmol/10^9 cells
same,Control,K562 [35],131%
same,Control,K562 [36],122%
